Laboratory results as given in ChEMBL document CHEMBL1151795, “Novel iron complexes bearing N6-substituted adenosine derivatives: synthesis, magnetic, 57Fe Mössbauer, DFT, and in vitro cytotoxicity studies” (Bioorg Med Chem, 2008).

How the values were obtained:
Format in all cases: functional, cell-based
G-361 = assay: Cytotoxicity against human G361 cells after 72 hrs by calcein acetoxymethyl assay
Outline: (§1)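 Tumour cells kept in DMEM at 37 °C, 5% CO₂, 100% humidity; seeded at about 1.25 × 10⁵ cells/ml and preincubated 12 h. Compounds added at 0.5–50 μM (0.5–200 μM for FeCl₃·6H₂O) for 72 h. Live cells then stained 1 h with calcein AM and fluorescence read at 485/538 nm. IC₅₀ estimated as concentration lethal to 50% of cells; mean of three values.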

K562 = assay: Cytotoxicity against human K562 cells after 72 hrs by calcein acetoxymethyl assay; outline: as §1
HOS = assay: Cytotoxicity against human HOS cells after 72 hrs by calcein acetoxymethyl assay; outline: as §1
MCF7 = assay: Cytotoxicity against human MCF7 cells after 72 hrs by calcein acetoxymethyl assay; outline: as §1

Compound	IC50 (G-361; Homo sapiens, G-361, 72 h)	IC50 (K562; Homo sapiens, K562, 72 h)	IC50 (HOS; Homo sapiens, HOS, 72 h)	IC50 (MCF7; Homo sapiens, MCF7, 72 h)	IC50 (G-361; g-361)	IC50 (K562; k562)	IC50 (HOS; hos)	IC50 (MCF7; mcf7)
OC[C@@H]1O[C@H](n2cnc3c(NCc4ccc(F)cc4)ncnc32)[C@@H](O)[C@H]1O	> 50 µM	> 50 µM	> 50 µM	> 50 µM				
FeCl3.6H2O					> 200 µM	> 200 µM	> 200 µM	> 200 µM
OC[C@@H]1O[C@H](n2cnc3c(NCc4ccc(OC(F)(F)F)cc4)ncnc32)[C@@H](O)[C@H]1O	> 50 µM	> 50 µM	> 50 µM	> 50 µM				
